Experimental data reported in article PMC10053325 (Cell chemical biology, 2020).
Substitutions are numbered along the chain they refer to.

Tests used:
[1] = system: isogenic HCT116 R361H cells; test: Colony formation assay; assay type: cell-based, human; details: TGF-β 10 ng/mL, Ro-31-8220 1 μM, Go-6983 10 μM, 15-day treatment
Summary of the method: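 Single-cell suspensions seeded at 1,000 to 2,000 cells/well in 6-well plates, treated next day with TGF-β, test compound, or the combination. Agent-containing medium renewed every 3 days for 15 days. Colonies stained with crystal violet and colony area quantified from images. Mean ± SD, three independent experiments; Student's t-test.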

[2] = target: SMAD4^D351H/SMAD3 PPI (Homo sapiens, UniProt Q13485, D351H); test: GST pull-down assay of GST-SMAD4-D351H with VF-SMAD3 in cell lysate; assay type: binding; details: versus DMSO control
Chain of SMAD4^D351H/SMAD3 PPI (Q13485 whole entry D351H): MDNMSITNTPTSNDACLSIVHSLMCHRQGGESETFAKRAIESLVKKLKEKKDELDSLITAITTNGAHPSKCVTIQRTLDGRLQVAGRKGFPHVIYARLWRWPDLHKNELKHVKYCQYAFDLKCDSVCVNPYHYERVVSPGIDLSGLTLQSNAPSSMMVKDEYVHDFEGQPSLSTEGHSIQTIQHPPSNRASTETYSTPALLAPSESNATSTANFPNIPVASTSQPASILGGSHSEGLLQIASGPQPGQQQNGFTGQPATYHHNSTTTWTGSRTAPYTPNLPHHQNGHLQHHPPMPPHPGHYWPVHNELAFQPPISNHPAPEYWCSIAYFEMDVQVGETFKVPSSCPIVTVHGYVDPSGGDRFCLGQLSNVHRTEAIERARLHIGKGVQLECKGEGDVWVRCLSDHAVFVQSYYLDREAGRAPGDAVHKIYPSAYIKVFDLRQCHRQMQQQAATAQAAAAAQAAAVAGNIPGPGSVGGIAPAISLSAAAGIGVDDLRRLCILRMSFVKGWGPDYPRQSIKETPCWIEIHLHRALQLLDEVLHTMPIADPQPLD
Chain of SMAD4^D351H/SMAD3 PPI (P84022 whole entry partner): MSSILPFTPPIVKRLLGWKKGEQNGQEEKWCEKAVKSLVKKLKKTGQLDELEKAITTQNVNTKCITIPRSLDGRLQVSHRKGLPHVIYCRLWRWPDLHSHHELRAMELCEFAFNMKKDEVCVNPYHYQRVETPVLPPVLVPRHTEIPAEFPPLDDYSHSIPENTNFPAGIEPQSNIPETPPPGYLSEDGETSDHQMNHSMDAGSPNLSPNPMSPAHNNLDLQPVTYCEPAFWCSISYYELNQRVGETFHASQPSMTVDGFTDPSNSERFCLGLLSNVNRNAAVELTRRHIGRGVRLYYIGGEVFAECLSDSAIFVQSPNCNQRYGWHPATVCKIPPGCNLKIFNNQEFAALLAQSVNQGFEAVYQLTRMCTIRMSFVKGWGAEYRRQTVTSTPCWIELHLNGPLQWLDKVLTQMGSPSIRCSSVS
Summary of the method: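 HEK293T cells co-transfected with Venus-flag-SMAD3 and mutant GST-SMAD4 and lysed after 48 h in 0.5% Triton X-100 buffer (20 mM Tris-HCl, 150 mM NaCl, 5% glycerol, 2 mM EDTA). Lysate incubated with test compound 3 h rotating at 4°C, then glutathione beads 2 h at 4°C. Beads washed three times, boiled in SDS buffer, and bound SMAD3 detected by western blot.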

[3] = target: T1, SMAD4^R361H-SMAD3 PPI (Homo sapiens, UniProt Q13485, R361H); test: TR-FRET assay for SMAD4^R361H/SMAD3 PPI in HEK293T cell lysate; assay type: binding; details: primary screening, compounds 20 μM
Target sequence in this assay (Q13485 whole entry R361H): as the sequence (Q13485 whole entry D351H) above, with H351D, R361H counted along it
Target sequence in this assay (P84022 whole entry partner): as the sequence (P84022 whole entry partner) above

[4] = target: SMAD4^R361H interaction with R-SMADs (Homo sapiens, UniProt Q13485, R361H); test: R-SMADs selectivity profiling by TR-FRET; assay type: binding; details: dose-response AUC; SMAD1/2/3/5/8
Chain of SMAD4^R361H interaction with R-SMADs (Q13485 whole entry R361H): as the sequence (Q13485 whole entry D351H) above, with H351D, R361H counted along it
Chain of SMAD4^R361H interaction with R-SMADs (P84022 whole entry partner): as the sequence (P84022 whole entry partner) above

[5] = system: isogenic HCT116 R361H cells; test: Flow cytometry-based cell-cycle analysis; set-up: species or system human; details: TGF-β 10 ng/mL, Ro-31-8220 1 μM, Go-6983 10 μM
Summary of the method: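 Cells serum-starved 24 h, then placed in 10% FBS medium with TGF-β (10 ng/mL) and/or test compound for 24 h. Fixed in 70% ethanol overnight at 4°C, RNase-treated (1 mg/ml, 30 min, 37°C), stained with 40 μg/ml PI for 30 min. 5,000 cells per sample analysed by flow cytometry; % G1/S given as mean ± SD of three independent experiments.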

[6] = target: T2, SMAD4 WT (Homo sapiens, UniProt Q13485); test: Cellular thermal shift assay; assay type: cell-based; details: HCT116 cells, 10 μM for 8 h, compared with the DMSO control
T2 sequence (Q13485 1-552): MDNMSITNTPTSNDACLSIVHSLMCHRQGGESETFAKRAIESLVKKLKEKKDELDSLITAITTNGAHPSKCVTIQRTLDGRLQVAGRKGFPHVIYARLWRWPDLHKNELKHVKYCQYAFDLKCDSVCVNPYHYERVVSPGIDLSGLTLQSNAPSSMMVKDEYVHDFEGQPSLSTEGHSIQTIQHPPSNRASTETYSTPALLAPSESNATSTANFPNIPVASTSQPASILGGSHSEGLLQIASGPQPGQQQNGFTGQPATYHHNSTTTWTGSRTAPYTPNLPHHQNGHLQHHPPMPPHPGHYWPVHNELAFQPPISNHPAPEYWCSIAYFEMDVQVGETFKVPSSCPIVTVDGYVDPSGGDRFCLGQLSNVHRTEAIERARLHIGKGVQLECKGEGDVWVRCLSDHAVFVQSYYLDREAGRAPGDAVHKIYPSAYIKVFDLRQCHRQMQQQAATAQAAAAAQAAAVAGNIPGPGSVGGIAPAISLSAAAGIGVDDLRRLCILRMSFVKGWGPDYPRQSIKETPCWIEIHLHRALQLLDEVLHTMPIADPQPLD
Summary of the method: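 Cells at 60% confluency in 100 mm dishes given 10 μM test compound for 8 h. Pellets in PBS aliquoted and heated at 45~65 °C for 3 min, lysed by three liquid nitrogen/25 °C freeze-thaw cycles, spun 20,000g for 20 min at 4 °C. Soluble SMAD protein western-blotted with actin loading control. Thermal curves from densitometry; mean ± SD, three independent experiments.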

[7] = system: isogenic HCT116 R361H cells; test: Transcriptome profiling; assay type: cell-based, human; details: TGF-β 10 ng/mL, compound 1 μM
[8] = target: T1, SMAD4^R361H-SMAD3 PPI; test: Endogenous co-immunoprecipitation of SMAD4 complex in RCM-1 cells; assay type: cell-based; details: 10 μM for 8 h, endogenous proteins
Summary of the method: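 RCM-1 cells in 100 mm dishes exposed to 10 μM test compound or DMSO for 8 h, then lysed in PBS by sonication. About 1.5 mg total protein per IP incubated with antibody overnight at 4 °C, then with protein […] agarose beads 4 h at 4 °C. Beads washed four times in PBS; eluates probed for SMAD3 by western blot.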
Target sequence in this assay (Q13485 whole entry R361H): as the sequence (Q13485 whole entry D351H) above, with H351D, R361H counted along it
Target sequence in this assay (P84022 2-425 partner limits assumed): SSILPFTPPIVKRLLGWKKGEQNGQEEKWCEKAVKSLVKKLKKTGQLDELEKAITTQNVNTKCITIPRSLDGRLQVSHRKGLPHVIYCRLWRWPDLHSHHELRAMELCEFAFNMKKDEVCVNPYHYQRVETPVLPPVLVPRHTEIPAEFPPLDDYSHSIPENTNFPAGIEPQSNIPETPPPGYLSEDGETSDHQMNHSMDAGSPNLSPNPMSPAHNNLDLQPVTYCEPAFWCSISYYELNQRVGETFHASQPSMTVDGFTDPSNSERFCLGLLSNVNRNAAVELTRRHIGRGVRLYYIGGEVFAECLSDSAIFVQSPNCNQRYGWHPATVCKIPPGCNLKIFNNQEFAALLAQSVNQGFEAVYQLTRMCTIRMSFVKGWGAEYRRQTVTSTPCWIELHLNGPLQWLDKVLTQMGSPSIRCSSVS

[9] = system: isogenic HCT116 cells (SMAD4 WT, null, R361H); test: Cell viability assay; assay type: cell-based, human
Summary of the method: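 Isogenic HCT116 WT, SMAD4-null and R361H cells given TGF-β (10 ng/mL), test compound, or both; vehicle/DMSO controls. CellTiter-Blue added and incubated at 37°C. Fluorescence read at Ex 545/Em 615 nm, medium-only blank subtracted, normalized to untreated controls (% C). Mean ± SD of three independent experiments; Student's t-test.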

[10] = system: SMAD4/SMAD3 transcriptional activity (SBE-luc); test: SBE-driven luciferase reporter assay; assay type: cell-based, human; details: isogenic HCT116 R361H cells pre-treated with compound
Summary of the method: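 […] cells in 6-well plates co-transfected with SBE4-Luc (1 μg) and Renilla (0.1 μg) plasmids. After 24 h, cells pretreated 6 h with test compound, then stimulated with TGF-β for 18 h. Dual-Glo read-out as Firefly/Renilla ratio, expressed as TGF-β-induced fold-of-change; assays repeated three times.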

[11] = target: T3, SMAD4^R361H (Homo sapiens, UniProt Q13485, R361H); test: Cycloheximide; assay type: cell-based; details: RCM-1 cells, CHX chase
T3 sequence (Q13485 1-552 R361H): T2 sequence (Q13485 1-552) with R361H
Summary of the method: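 RCM-1 cells grown 24 h in 24-well plates, then given 100 μg/mL cycloheximide with test compound or DMSO. At each time point cells scraped into 2X SDS sample buffer and boiled 5 min. Run on 10% SDS-PAGE and blotted with anti-SMAD4; SMAD4 densitometry normalized to β-actin. Performed three times.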

[12] = system: isogenic HCT116 cells (SMAD4 R361H, null); test: Western blot of TGF-β-induced p15, p21, N-cadherin and Vimentin proteins; assay type: cell-based, human; details: R361H mutant cells, TGF-β 10 ng/mL, compound 1 μM
Summary of the method: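 Isogenic HCT116 SMAD4-null or R361H cells treated with TGF-β (10 ng/mL) and/or test compound (1 μM). Lysates run on 10% SDS-PAGE and transferred to nitrocellulose (100 V, 2 h, 4°C). Membranes blocked 1 h in 5% milk/TBST, probed overnight at 4°C, and developed by chemiluminescence. Representative of three independent experiments.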

Structure (SMILES) | colony area in combination with TGF-β [1] | SMAD3 level in the D351H GST pull-down complex [2] | potentiation effect (ΔTR-FRET) compared with the DMSO control [3] | compound-induced TR-FRET signal for SMAD4^R361H with SMAD3 compared with other R-SMADs [4] | sensitivity to TGF-β-induced G1/S cell-cycle arrest [5] | increase of Tm (ΔTm) of SMAD4 WT [6] | response to TGF-β in terms of DEGs [7] | amount of SMAD3 in the SMAD4-R361H immune-complex [8] | sensitivity to TGF-β-induced growth suppression (cell viability) ([9]; SMAD4 R361H cells, with TGF-β 10 ng/mL, Ro-31-8220 1 μM, Go-6983 10 μM) | growth inhibition, compound alone ([9]; SMAD4 WT, null and R361H cells, 1 μM) | TGF-β-induced SBE-luc activity [10] | SMAD4^R361H protein half-life compared with DMSO control [11] | SMAD4^R361H protein half-life ([11]; compound-treated) | TGF-β-induced expression of p15, p21, N-cadherin and Vimentin proteins [12]
COc1ccc2c(c1)c(C1=C(c3c[nH]c4ccccc34)C(=O)NC1=O)cn2CCCN(C)C [Go-6983] | A similar effect | significantly restored | > 40% | significantly higher |  |  |  |  |  |  |  |  |  | 
Cn1cc(C2=C(c3cn(CCCSC(=N)N)c4ccccc34)C(=O)NC2=O)c2ccccc21 [Ro-31-8220] | significantly decreased colony area | significantly restored | > 40% | significantly higher | regained sensitivity | but not WT or SMAD3 | reestablished to a similar degree to that of WT cells | drastically restored | restored the sensitivity | did not result in any significant growth inhibition | restored to a level similar to that of the WT cells | no significant difference | about 2 h | significant increase
